Peptide text beside a SMILES is read from it. * marks the point of attachment. Cbz = O=C(OCc1ccccc1)*; Boc = CC(C)(C)OC(=O)*; OcHex = C1CCC(O*)CC1; OBn = c1ccc(CO*)cc1; OtBu = CC(C)(C)O*
test system: K562/R7; assay: Inhibition of P-glycoprotein-mediated daunorubicin efflux in K562/R7 cells at 10 uM relative to control; assay type: cell-based; settings: Homo sapiens
In short: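 K562/R7 human leukemic cells with high P-glycoprotein expression, 1 million per mL RPMI 1640, incubated 1 h at 37 °C with daunorubicin (10 μM final) with or without inhibitor at 10 µM. Cells washed twice in ice-cold PBS, held on ice, then read by flow cytometry. Activity expressed relative to cyclosporin A (2 μM final, set as 100%). Duplicates, at least three separate experiments; SD reported.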

Structure (SMILES)	inhibition [%]
CC(C)(C)OC(=O)N[C@@H](CCC(=O)OCc1ccccc1)CN[C@@H](CCCCNC(=O)OCc1ccccc1)C(=O)OC(C)(C)C	79.1
CC(C)C(OC(=O)CC[C@@H](C(=O)OCc1ccccc1)N(CCCC(=O)N[C@@H](CCC(=O)OCc1ccccc1)C(=O)OCc1ccccc1)CCCC(=O)N[C@@H](CCC(=O)OCc1ccccc1)C(=O)OCc1ccccc1)C(C)C	3.35
CC(C)C(OC(=O)CC[C@H](NCCCC(=O)N[C@@H](CCC(=O)OCc1ccccc1)C(=O)OCc1ccccc1)C(=O)OCc1ccccc1)C(C)C	54.7
O=C(CCCN[C@@H](CCC(=O)OC1CCCCC1)C(=O)OCc1ccccc1)N[C@@H](CCC(=O)OCc1ccccc1)C(=O)OCc1ccccc1	98.3
O=C(CCC(=O)N[C@@H](CCC(=O)OC1CCCCC1)C(=O)OCc1ccccc1)N[C@@H](CCC(=O)OCc1ccccc1)C(=O)OCc1ccccc1	94.5
CC(C)(C)OC(=O)N[C@@H](CC(=O)OCc1ccccc1)C(=O)N[C@@H](CCCCNC(=O)OCc1ccccc1)C(=O)OC(C)(C)C (Boc-Asp(OBn)-Lys(Cbz)-OtBu)	72.7
CC(C)(C)OC(=O)N[C@@H](CC(=O)OCc1ccccc1)C(=O)CCC(=O)N[C@@H](CCCCNC(=O)OCc1ccccc1)C(=O)OC(C)(C)C	86.6
O=C(CCC(=O)N[C@@H](CCC(=O)OCc1ccccc1)C(=O)OCc1ccccc1)N[C@@H](CCC(=O)OCc1ccccc1)C(=O)OCc1ccccc1	93.7
CC(C)(C)OC(=O)N[C@H](CN[C@@H](CCCCNC(=O)OCc1ccccc1)C(=O)OC(C)(C)C)CC(=O)OCc1ccccc1	74.1
CC(C)(C)OC(=O)N[C@@H](CCC(=O)OC1CCCCC1)C(=O)N[C@@H](CCCCNC(=O)OCc1ccccc1)C(=O)OC(C)(C)C (Boc-Glu(OcHex)-Lys(Cbz)-OtBu)	85.4
O=C(CCCN[C@@H](CC(=O)OCc1ccccc1)C(=O)OCc1ccccc1)N[C@@H](CCC(=O)OCc1ccccc1)C(=O)OCc1ccccc1	82.2
CC(C)C(OC(=O)CC[C@H](NC(=O)OC(C)(C)C)C(=O)N[C@@H](CCCCNC(=O)OCc1ccccc1)C(=O)OC(C)(C)C)C(C)C	52.7
